Test results reported in ChEMBL document CHEMBL5042548, “Multiparameter Optimization of Oxidative Phosphorylation Inhibitors for the Treatment of Pancreatic Cancer” (J Med Chem, 2022).
The source made the active and inactive calls. No cut-off for these calls is given here.

Columns and labels:
[1] = AUC (0 to infinity) in CD-1 mouse at 10 mg/kg, po; format: ADME, organism-based; set-up: route oral, time infinity, dose 10 mg/kg; settings: in vivo
Procedure, shortened: (§1)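 Plasma PK in CD-1 mice after single i.v. (2 mg/kg) or p.o. (10 mg/kg) dosing. Parameters come from non-compartmental analysis. Bioavailability = (AUC_po×Dose_iv)/(AUC_iv×Dose_po)×100%. Terminal t1/2 is taken from ≥3 points in the terminal phase.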

Panc02 = experiment: Antitumor activity against Panc02 cells allografted in C57BL/6 mouse syngeneic model assessed as tumor growth inhibition at 10 mg/kg, po administered once daily for 28 days and measured twice per week; format: functional, organism-based; settings: time 28.0 day
Procedure, shortened: (§2)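 Female C57BL/6 mice, 6-10 weeks old, get 5×10^6 Pan02 cells s.c. in the right flank and are randomized at ~100 mm3 (n = 5/group). Dosing is daily for 28 days. Vehicle is 10% DMSO/50% PG/40% saline, except 15 mg/kg uses 10% DMSO/60% PG/30% saline. Caliper volume (length×width²)/2 and body weight are recorded twice weekly.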

[2] = Inhibition of oxidative phosphorylation in human MIA PaCa-2 cells assessed as reduction in ATP production incubated for 24 hrs in galactose-containing medium by celltiter-glo luminescence cell viability assay; format: functional, cell-based; settings: MIA PaCa-2, 24 h
Procedure, shortened: (§3)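 MIA PaCa-2 cells are seeded at 10000 cells/well in glucose RPMI + 10% FBS or in glucose-free RPMI + 10 mM galactose + 10% FBS. Total ATP is measured by CellTiter-Glo luminescence 24 h after compound. IC50 is by nonlinear regression; ≥3 independent experiments.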

MIA PaCa-2 [3] = experiment: Cytotoxicity against human MIA PaCa-2 cells assessed as inhibition of cell growth incubated for overnight in galactose-containing medium followed by compound addition and measured after 3 days by MTT assay; format: functional, cell-based; settings: MIA PaCa-2, 72 h
Procedure, shortened: (§4)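 MIA PaCa-2 3-day MTT in glucose medium (RPMI 1640 + 10% FBS) or galactose medium (glucose-free RPMI + 10 mM galactose + 10% FBS). Galactose wells are seeded at 8000 cells/well. MTT read-out is at 570 nm after DMSO solubilization. IC50 is by nonlinear regression; ≥3 independent experiments.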

[4] = AUC(0 to t) in CD-1 mouse at 10 mg/kg, po; format: ADME, organism-based; set-up: dose 10 mg/kg; settings: in vivo; procedure, shortened: as §1
[5] = Volume of distribution at steady state in CD-1 mouse at 2 mg/kg, iv; format: ADME, organism-based; settings: in vivo, read-out: Vdss; procedure, shortened: as §1
[6] = Initial plasma concentration in CD-1 mouse at 2 mg/kg, iv; format: ADME, organism-based; procedure, shortened: as §1
[7] = Oral bioavailability in CD-1 mouse at 10 mg/kg; format: ADME, organism-based; settings: in vivo; procedure, shortened: as §1
[8] = Terminal elimination half life in CD-1 mouse at 10 mg/kg, po; format: ADME, organism-based; settings: in vivo, read-out: LambdaZ (converted); procedure, shortened: as §1
[9] = Toxicity in C57BL/6 mouse allografted with mouse Panc02 cells assessed as body weight loss at 10 mg/kg, po administered once a day for 28 days and measured twice per week; format: organism-based; settings: in vivo, 672 h, time 28 day; procedure, shortened: as §2
[10] = Toxicity in C57BL/6 mouse allografted with mouse Panc02 cells assessed as drug tolerability at 10 mg/kg, po administered once a day for 28 days; format: organism-based; settings: in vivo, 672 h, time 28 day
[11] = AUC (0 to infinity) in CD-1 mouse at 2 mg/kg, iv; format: ADME, organism-based; set-up: route intravenous, time infinity, dose 2 mg/kg; settings: in vivo; procedure, shortened: as §1
[12] = Metabolic stability in human liver microsomes assessed as half life at 10 uM measured up to 60 mins in presence of NADPH by LC-MS/MS analysis; format: ADME, Microsome; settings: liver microsomes
[13] = Clearance in CD-1 mouse at 10 mg/kg, po; format: ADME, organism-based; settings: in vivo; procedure, shortened: as §1
MIA PaCa-2 [14] = experiment: Cytotoxicity against human MIA PaCa-2 cells assessed as inhibition of cell growth incubated for overnight in glucose-containing medium followed by compound addition and measured after 3 days by MTT assay; format: functional, cell-based; settings: MIA PaCa-2, 72 h; procedure, shortened: as §4
[15] = Metabolic stability in mouse liver microsomes assessed as half life at 10 uM measured up to 60 mins in presence of NADPH by LC-MS/MS analysis; format: ADME, Microsome; settings: liver microsomes
[16] = Clearance in CD-1 mouse at 2 mg/kg, iv; format: ADME, organism-based; settings: in vivo; procedure, shortened: as §1
[17] = Inhibition of oxidative phosphorylation in human MIA PaCa-2 cells assessed as reduction in ATP production incubated for 24 hrs in glucose-containing medium by celltiter-glo luminescence cell viability assay; format: functional, cell-based; settings: MIA PaCa-2, 24 h; procedure, shortened: as §3
[18] = AUC(0 to t) in CD-1 mouse at 2 mg/kg, iv; format: ADME, organism-based; set-up: dose 2 mg/kg; settings: in vivo; procedure, shortened: as §1
BXPC-3 = experiment: Cytotoxicity against human BXPC-3 cells assessed as inhibition of cell growth incubated for overnight in glucose-containing medium followed by compound addition and measured after 7 days by MTT assay; format: functional, cell-based; settings: BXPC-3, 168 h
Procedure, shortened: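 7-day MTT in glucose medium (RPMI 1640 + 10% FBS). Seeding is 200 cells/well for MIA PaCa-2 and 300 cells/well for BxPC-3, overnight at 37 °C, 5% CO2, before compound. MTT 3 mg/mL is added for 4 h, then DMSO, and absorbance is read at 570 nm. IC50 is by nonlinear regression; ≥3 independent experiments.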

[19] = Inhibition of oxidative phosphorylation complex I in human MIA PaCa-2 cells assessed as reduction in NAD+/NADH ratio incubated for 48 hrs in glucose-containing medium by NAD/NADH-Glo assay; format: cell-based; settings: MIA PaCa-2, 48 h
Procedure, shortened: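 MIA PaCa-2 cells at 5×10^3/well are treated next day for 48 h in RPMI 1640 + 10% FBS. After a PBS wash, cells are lysed with bicarbonate buffer/1% DTAB. Lysate is split: NAD+ with 0.4 N HCl at 60 °C for 15 min, NADH heated directly, then neutralized. NAD/NADH-Glo luminescence is read after 30 min. IC50 is by nonlinear regression.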

[20] = Terminal elimination half life in CD-1 mouse at 2 mg/kg, iv; format: ADME, organism-based; settings: in vivo, read-out: LambdaZ (converted); procedure, shortened: as §1

AUC(0-inf) [1]: 0.417 µM·h
AUC(0-t) [4]: 0.368 µM·h
Vd [5]: 5.2 L/kg
C0 [6]: 354 ng/mL
F [7]: 11.3%
half-life [8]: 184 min
AUC(0-inf) [11]: 0.657 µM·h
half-life at 10 µM [12]: > 60 min
CL/F [13]: 835 mL/min/kg
half-life at 10 µM [15]: > 60 min
clearance [16]: 106 mL/min/kg
AUC(0-t) [18]: 0.65 µM·h
half-life [20]: 85.2 min
Compound: CC(C)S(=O)(=O)c1ccc(S(=O)(=O)N2CCC[C@@H](C(=O)N3CCC(F)(F)CC3)C2)cc1
Activity (Panc02): Active
IC50 [2]: 11 nM
IC50 (MIA PaCa-2 [3]): 9.1 nM
Activity [9]: Non-Toxic
Activity [10]: Non-Toxic
IC50 (MIA PaCa-2 [14]): > 3000 nM
IC50 [17]: > 3000 nM
IC50 (BXPC-3): 50 nM
IC50 [19]: 3.6 nM
